In publication PMC3535268 (Journal of neuroscience methods, 2011):
Where two headings read alike, the source gives them in different places.

Tests used:
Type in all cases: biochemical, Fischer 344 rats
[1] = tested on: Complex II dependent oxygen consumption; conditions: log dose response; no observed differences across brain regions
Method in brief: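 Brain regions dissected from 16-week male rats; mitochondria purified by differential centrifugation, nitrogen disruption at 1200 psi and Ficoll gradient. Wells got 2.5 or 5 μg protein, were spun 200 × g, and were overlaid with respiration buffer pH 7.2 at 37 °C. […] 5–6 rats/group; two-way ANOVA.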

[2] = tested on: Complex I driven oxygen consumption; conditions: cortical mitochondria
Method in brief: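 Cortical mitochondria were isolated by differential centrifugation, nitrogen bomb and Ficoll purification, then seeded on XF24 plates in respiration buffer (mannitol/sucrose/BSA/HEPES/MgCl/KH2PO4, pH 7.2, 37 °C). A modified protocol repeatedly measured O2 consumption in the same well after injecting low rotenone (10 fM, 10 pM, 10 nM; diluted in ethanol). 5–6 rats/group; two-way ANOVA with post hoc tests.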

[3] = biological target: Mitochondrial Complex I (Rattus norvegicus, UniProt P03889+Q641Y2); assay: Mitochondrial Complex I enzyme activity assay
Chain of Mitochondrial Complex I (Q641Y2 34-463): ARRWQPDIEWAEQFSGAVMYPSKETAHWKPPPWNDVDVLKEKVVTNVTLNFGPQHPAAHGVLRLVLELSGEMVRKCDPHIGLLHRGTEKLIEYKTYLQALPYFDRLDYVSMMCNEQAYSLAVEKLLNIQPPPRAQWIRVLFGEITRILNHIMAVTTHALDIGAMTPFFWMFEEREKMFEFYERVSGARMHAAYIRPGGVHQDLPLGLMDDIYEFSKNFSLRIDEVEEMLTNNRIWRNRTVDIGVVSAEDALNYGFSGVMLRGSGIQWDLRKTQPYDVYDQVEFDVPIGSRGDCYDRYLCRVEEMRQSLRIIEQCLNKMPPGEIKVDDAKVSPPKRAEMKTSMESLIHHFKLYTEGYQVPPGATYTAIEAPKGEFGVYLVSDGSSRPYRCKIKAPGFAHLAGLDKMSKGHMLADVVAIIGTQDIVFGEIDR
Chain of Mitochondrial Complex I (P03889 whole entry): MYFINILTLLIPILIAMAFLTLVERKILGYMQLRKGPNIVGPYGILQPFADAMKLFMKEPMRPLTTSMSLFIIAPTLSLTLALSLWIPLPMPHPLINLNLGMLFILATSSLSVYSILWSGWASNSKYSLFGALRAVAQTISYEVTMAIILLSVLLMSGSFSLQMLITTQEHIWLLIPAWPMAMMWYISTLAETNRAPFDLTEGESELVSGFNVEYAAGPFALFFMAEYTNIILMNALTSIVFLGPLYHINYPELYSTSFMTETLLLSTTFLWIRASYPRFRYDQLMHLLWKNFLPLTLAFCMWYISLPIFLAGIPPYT

Compound | effect on mitochondrial driven oxygen consumption (Complex II) [1] | effect on mitochondrial oxygen consumption ([2]; 10 pM rotenone, up to 8 min following exposure) | effect on mitochondrial oxygen consumption ([2]; 10 nM rotenone) | effect on mitochondrial oxygen consumption ([2]; 10 fM rotenone) | IC50 [3]
O=C(O)CC(=O)O [malonate] | dose dependent decrease | – | – | – | –
C=C(C)[C@H]1Cc2c(ccc3c2O[C@@H]2COc4cc(OC)c(OC)cc4[C@@H]2C3=O)O1 [rotenone] | – | did not result in any reduction in oxygen consumption | significant reduction in mitochondrial oxygen consumption immediately following exposure | no reduction in oxygen consumption | 0.163 to 0.238 nM
